According to ChEMBL document CHEMBL3785069, “Tumour-specific cytotoxicity and structure-activity relationships of novel 1-[3-(2-methoxyethylthio)propionyl]-3,5-bis(benzylidene)-4-piperidones” (Bioorg Med Chem, 2016):
Active and inactive are the calls of the source. The calls are words filed in the database; no cut-off is given here.

What was measured:
HSC-4 [1] = assay: Selectivity index, ratio of average CC50 for human HGF and HPLF cells to CC50 for human HSC4 cells; conditions: pooled result: one value given for 2 cell lines, strains, targets or settings
[2] = Cytotoxicity against human HSC3 cells after 48 hrs by MTT assay; assay type: functional; conditions: HSC-3, 48 h
Procedure, shortened: (§1)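 Oral carcinoma (HSC-2, HSC-3, HSC-4) and nonmalignant HGF and HPLF cells incubated with graded compound concentrations at 37 °C for 48 h in DMEM plus 10% heat-inactivated FBS. Viability read by MTT. CC50 from duplicate runs, differing by under 10% at each concentration.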

CCRF-CEM = assay: Cytotoxicity against human CEM cells after 72 hrs by MTT assay; assay type: functional, cell-based
Procedure, shortened: (§2)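 Leukemic cells exposed to a concentration series of each compound in RPMI 1640 medium at 37 °C, 72 h for Molt4/C8 and CEM, 48 h for L1210.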

[3] = Cytotoxicity against human HPLF cells after 48 hrs by MTT assay; assay type: cell-based
Procedure, shortened: as §1

[4] = Cytotoxicity against human Molt4/C8 cells after 72 hrs by MTT assay; assay type: functional, cell-based; conditions: MOLT-4, 72 h
Procedure, shortened: as §2

HSC-3 [5] = assay: Selectivity index, ratio of average CC50 for human HGF and HPLF cells to CC50 for human HSC3 cells; conditions: pooled result: one value given for 2 cell lines, strains, targets or settings
HSC-2 [6] = assay: Selectivity index, ratio of average CC50 for human HGF and HPLF cells to CC50 for human HSC2 cells; conditions: pooled result: one value given for 2 cell lines, strains, targets or settings
L1210 = assay: Cytotoxicity against mouse L1210 cells after 48 hrs by MTT assay; assay type: functional, cell-based; conditions: L1210, 48 h
Procedure, shortened: as §2

[7] = Cytotoxicity against human HGF cells after 48 hrs by MTT assay; assay type: cell-based
Procedure, shortened: as §1

[8] = Cytotoxicity against human HSC4 cells after 48 hrs by MTT assay; assay type: functional; conditions: HSC-4, 48 h
Procedure, shortened: as §1

[9] = Cytotoxicity against human HSC2 cells after 48 hrs by MTT assay; assay type: functional; conditions: HSC-2, 48 h
Procedure, shortened: as §1

HSC-2 [10] = assay: Induction of apoptosis in human HSC2 cells assessed as PARP1 cleavage at 0.4 uM after 24 hrs by SDS-PAGE method; assay type: functional, cell-based
Procedure, shortened: (§3)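 HSC-2 cells grown in 6-well plates for 24 h, then exposed to 0.1, 0.2, 0.3 and 0.4 µM for 24 h. Cells scraped into lysis buffer and run on 8% SDS-PAGE, then transferred to PVDF. Cleaved PARP (Asp214) detected with a human-specific antibody on X-ray film.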

HSC-2 [11] = assay: Induction of apoptosis in human HSC2 cells assessed as cell death after 24 hrs by Annexin-V-FITC/PI-based flow cytometric analysis; assay type: functional
Procedure, shortened: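 HSC-2 cells treated in RPMI for 24 h at 37 °C at 0.5, 1.0 and 2.0 µM. Early and late apoptotic fractions measured by flow cytometry after Annexin-V-FITC/propidium iodide staining.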

HSC-2 [12] = assay: Induction of apoptosis in human HSC2 cells assessed as PARP1 cleavage after 24 hrs by SDS-PAGE method; assay type: functional, cell-based
Procedure, shortened: as §3

HSC-4 [13] = assay: Potency index, ratio of CC50 for mephalan to CC50 for test compound against human HSC4 cells; assay type: functional
HSC-2 [14] = assay: Potency index, ratio of CC50 for mephalan to CC50 for test compound against human HSC2 cells; assay type: functional
HSC-3 [15] = assay: Potency index, ratio of CC50 for mephalan to CC50 for test compound against human HSC3 cells; assay type: functional

Row | Structure (SMILES) | Selectivity Index (HSC-4 [1]) | CC50 [2] | IC50 (CCRF-CEM) | CC50 at 48 h [3] | IC50 [4] | Selectivity Index (HSC-3 [5]) | Selectivity Index (HSC-2 [6]) | IC50 (L1210) | CC50 at 48 h [7] | CC50 [8] | CC50 [9] | Activity (HSC-2 [10]) | Activity (HSC-2 [11]) | Activity (HSC-2 [12]) | Ratio (HSC-4 [13]) | Ratio (HSC-2 [14]) | Ratio (HSC-3 [15])
1 | N[C@@H](Cc1ccc(N(CCCl)CCCl)cc1)C(=O)O [MELPHALAN] | 6.99 | 9900 nM | 1740 nM | 77.1 µM | 3480 nM | 7.84 | 4.65 | 5.94 µM | 78 µM | 11100 nM | 16700 nM |  |  |  |  |  | 
2 | COCCSCCC(=O)N1C/C(=C\c2ccc(C)cc2)C(=O)/C(=C/c2ccc(C)cc2)C1 | 8.12 | 1700 nM | 1950 nM | 9.17 µM | 2660 nM | 5.73 | 6.72 | 4.9 µM | 10.3 µM | 1200 nM | 1450 nM |  |  |  |  |  | 
3 | COCCS(=O)(=O)CCC(=O)N1C/C(=C\c2ccc(F)cc2)C(=O)/C(=C/c2ccc(F)cc2)C1 |  |  | 610 nM |  | 1120 nM |  |  | 2.45 µM |  |  |  |  |  |  |  |  | 
4 | COCCS(=O)(=O)CCC(=O)N1C/C(=C\c2ccccc2)C(=O)/C(=C/c2ccccc2)C1 | 6.93 | 1190 nM | 1140 nM | 8.43 µM | 1660 nM | 7.57 | 6.17 | 2.67 µM | 9.59 µM | 1300 nM | 1460 nM |  |  |  |  |  | 
5 | COCCSCCC(=O)N1C/C(=C\c2ccccc2)C(=O)/C(=C/c2ccccc2)C1 | 7.07 | 1470 nM | 1230 nM | 7.58 µM | 1340 nM | 5.87 | 6.64 | 3 µM | 9.67 µM | 1220 nM | 1300 nM |  |  |  |  |  | 
6 | COCCSCCC(=O)N1C/C(=C\c2ccc(Cl)cc2)C(=O)/C(=C/c2ccc(Cl)cc2)C1 | 6.93 | 1030 nM | 1240 nM | 5.97 µM | 1730 nM | 5.45 | 5.15 | 3.44 µM | 5.24 µM | 810 nM | 1090 nM |  |  |  |  |  | 
7 | COCCSCCC(=O)N1C/C(=C\c2ccc(OC)cc2)C(=O)/C(=C/c2ccc(OC)cc2)C1 | 10.1 | 2270 nM | 6310 nM | 15.5 µM | 7080 nM | 7.23 | 8.33 | 13.2 µM | 17.2 µM | 1630 nM | 1970 nM |  |  |  |  |  | 
8 | COCC[S+]([O-])CCC(=O)N1C/C(=C\c2ccc(F)cc2)C(=O)/C(=C/c2ccc(F)cc2)C1 (configuration not stated) | 6.46 | 1010 nM | 830 nM | 4.21 µM | 1280 nM | 4.48 | 6.55 | 3.33 µM | 4.83 µM | 700 nM | 690 nM |  |  |  |  |  | 
9 | COCCOCCC(=O)N1C/C(=C\c2ccccc2)C(=O)/C(=C/c2ccccc2)C1 | 7.41 | 1320 nM | 1760 nM | 8.84 µM | 1840 nM | 6.85 | 8.95 | 6.24 µM | 9.24 µM | 1220 nM | 1010 nM |  |  |  |  |  | 
10 | COCCSCCC(=O)N1C/C(=C\c2ccc(F)cc2)C(=O)/C(=C/c2ccc(F)cc2)C1 | 9.16 | 1190 nM | 1600 nM | 4.99 µM | 1720 nM | 4.31 | 6.75 | 5.85 µM | 5.27 µM | 560 nM | 760 nM |  |  |  |  |  | 
11 | COCCSCCC(=O)N1C/C(=C\c2ccc(OC)c(OC)c2)C(=O)/C(=C/c2ccc(OC)c(OC)c2)C1 | 10.4 | 1220 nM | 1840 nM | 8.07 µM | 1810 nM | 7.34 | 22.4 | 1.57 µM | 9.83 µM | 860 nM | 400 nM | Active |  |  |  |  | 
12 | COCCSCCC(=O)N1C/C(=C\c2ccc([N+](=O)[O-])cc2)C(=O)/C(=C/c2ccc([N+](=O)[O-])cc2)C1 | 10.2 | 390 nM | 1290 nM | 2.59 µM | 1370 nM | 7.85 | 7.65 | 2.13 µM | 3.52 µM | 300 nM | 400 nM |  | Dose-dependent effect | Dose-dependent effect | 35 | 35 | 35
13 | COCC[S+](C)CCC(=O)N1C/C(=C\c2ccccc2)C(=O)/C(=C/c2ccccc2)C1.F[B-](F)(F)F (configuration not stated) | 6.02 | 1430 nM | 1400 nM | 6.25 µM | 1340 nM | 5.72 | 5.24 | 3.45 µM | 10.1 µM | 1360 nM | 1560 nM |  |  |  |  |  | 
14 | COCC[S+]([O-])CCC(=O)N1C/C(=C\c2ccccc2)C(=O)/C(=C/c2ccccc2)C1 (configuration not stated) | 8.92 | 2100 nM | 1290 nM | 9.1 µM | 1620 nM | 4.33 | 15.7 | 4.91 µM | 9.09 µM | 1020 nM | 580 nM |  |  |  |  |  | 
